Results taken from ChEMBL document CHEMBL2417450, “Antitumor properties of substituted (αE)-α-(1H-indol-3-ylmethylene)benzeneacetic acids or amides” (Bioorg Med Chem, 2013).

Tests used:
[1] = Cytotoxicity against human fibroblasts assessed as cell viability after 72 hrs by MTT assay relative to control; type: cell-based, Fibroblast; design: concentration or dose not given beside the values; settings: read-out: Activity
M14 = assay: Cytotoxicity against human M14 cells assessed as cell viability after 72 hrs by MTT assay; type: functional, cell-based; settings: M14, 72 h
Summary of the method: (§1)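 Cells were grown at 37 °C in humidified 5% CO2/95% air. DU145 and A549 were kept in DMEM with 10% FCS, glutamine and nonessential amino acids. LNCaP, KB and M14 were kept in RPMI with 10% FCS, and Caco2 in MEM with 10% FCS. For the MTT assay, 1 × 10^4 cells were seeded per well and preincubated 24 h, then treated 72 h (DMSO ≤0.1%). MTT (0.5% in PBS) was added 4 h before the end, formazan was dissolved in DMSO, and OD was read at 550 nm. Triplicates were run.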

A549 = assay: Cytotoxicity against human A549 cells assessed as cell viability after 72 hrs by MTT assay; type: functional, cell-based; settings: A549, 72 h; summary of the method: as §1
KB = assay: Cytotoxicity against human KB cells assessed as cell viability after 72 hrs by MTT assay; type: functional, cell-based; summary of the method: as §1
LNCaP = assay: Cytotoxicity against human LNCAP cells assessed as cell viability after 72 hrs by MTT assay; type: functional, cell-based; summary of the method: as §1
DU-145 = assay: Cytotoxicity against human DU145 cells assessed as cell viability after 72 hrs by MTT assay; type: functional, cell-based; settings: DU-145, 72 h; summary of the method: as §1
Caco-2 = assay: Cytotoxicity against human Caco2 cells assessed as cell viability after 72 hrs by MTT assay; type: functional, cell-based; settings: Caco-2, 72 h; summary of the method: as §1

Compound	viability at 72 h [1] [%]	IC50 (M14) [µM]	IC50 (A549) [µM]	IC50 (KB) [µM]	IC50 (LNCaP) [µM]	IC50 (DU-145) [µM]	IC50 (Caco-2) [µM]
COc1ccc(Cn2cc(/C=C(/C(=O)O)c3ccccc3)c3cc(OCc4ccccc4)ccc32)cc1	85	64.5	1	97	38.2	0.86	
NC(=O)/C(=C/c1c[nH]c2ccc(OCc3ccccc3)cc12)c1ccccc1	85	> 100		40.3		30.9	> 100
O=C(O)/C(=C/c1c[nH]c2ccccc12)c1ccccc1	85	> 100		> 100		> 100	> 100
COc1cccc(/C(=C\c2cn(C(C)=O)c3ccc(OCc4ccccc4)cc23)C(=O)O)c1	85	> 100	45.2	> 100	65.1	1.08	
NC(=O)/C(=C/c1c[nH]c2ccccc12)c1ccccc1	85	45.4		> 100		33.3	> 100
COc1ccc(/C(=C\c2c[nH]c3ccccc23)C(N)=O)cc1	85	53		86.2		40	> 100
O=C(O)/C(=C/c1c[nH]c2ccc(OCc3ccccc3)cc12)c1ccccc1	85	95.2		55.5		34.7	41.6
COc1cc(/C(=C\c2cn(C(C)=O)c3ccc(OCc4ccccc4)cc23)C(=O)O)cc(OC)c1OC	85	57.1	89.1	> 100	59.6	0.95	
CC(=O)n1cc(/C=C(/C(=O)O)c2ccc3c(c2)OCO3)c2cc(OCc3ccccc3)ccc21	85	> 100	53.6	> 100	99.1	1.15	
COc1ccc(/C(=C\c2c[nH]c3ccc(OCc4ccccc4)cc23)C(=O)O)cc1	85	58.4		38.5		38.1	> 100
